# Hits are enriched below; roughly 4.6% of the tested compounds scored in any of these assays.
# Wee1 degr inh – inhibitors of human Wee1 degradation; AID 1321; reporter increase, % at 5 µM; HeLa Luc-Wee1K328M stability, luciferase luminescence; 100% = proteasome inhibitor MG132 effect; 1.2% of 220,000 active; P30291;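 active means activation above the mean of all tested compounds plus 3 SD, set per screening run, cut at about 8.8% in these data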;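 further: cells exposed to compound for 20 h before luminescence read; 0% = DMSO alone and 100% = MG132 at 30 µM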
# STAT1 act – increases IFN-gamma driven STAT1 reporter signal | NIH 3T3 STAT1-luciferase reporter, luminescence; 100% = IFN-gamma alone, no compound | activation (% of control), % at 5.5 µM | 2.6% of 200,000 active;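 active means activation above the screen-wide mean activation plus 3 SD, cut at about 130% in these data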;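 further: raw ratio to IFN-gamma control signal so 100% means no change and 0% no light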
# Mdm2 ligase inh – inhibitors of human Mdm2 E3 ubiquitin ligase. Q00987. cell-based MDM2 ubiquitination luciferase reporter, 2 h; 0 = plate control, 100 = twice control, blank-subtracted. signal enhancement, % at 5 µM. 0.11% of 210,000 active;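 active means signal enhancement of 30% or more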;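 further: luminescence tracks abundance of the self-degrading MDM2-luciferase fusion protein; higher signal means inhibition of MDM2 E3 ligase activity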
#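 Material: stable MDM2–luciferase fusion reporter cells / Quantity: 2000 cells/well / Dosing: single 5 µM compound dose, 0.2% final DMSO / Buffer or medium: DMEM / Schedule: 4 h cell settling then 2 h compound exposure, 37 °C / Detection: luminescence with SteadyLite reagent, 15 min at room temperature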
# NF-kB neuron act – raises NF-kB expression in human neuronal cells; NF-kB reporter expression; stronger effect = higher value; fold change at 12.5 µM; 1.6% of 190,000 active; AID 1239; in the data active means fold change above about 3.3
# APP 5'UTR act – activates APP 5'UTR luciferase reporter. SH-SY5Y APP 5'UTR luciferase reporter, luminescence; zero percent = DMSO vehicle wells. activation, % at 2 µM. 1% of 190,000 active. AID 1276;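 active means activation above a set limit, based on mean plus 3 SD of controls, cut at about 140% in these data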
# p97 inhibitor – inhibitors of human p97 ATPase. P55072. recombinant p97 ATPase, Kinase-Glo ATP luminescence, 3 h. inhibition, % at 8 µM. 0.42% of 220,000 active. AID 1481; in the data active means inhibition above about 15%;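 further: 0% = DMSO vehicle and 100% = wells lacking enzyme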
# Target sequence (P55072 whole entry, looked up): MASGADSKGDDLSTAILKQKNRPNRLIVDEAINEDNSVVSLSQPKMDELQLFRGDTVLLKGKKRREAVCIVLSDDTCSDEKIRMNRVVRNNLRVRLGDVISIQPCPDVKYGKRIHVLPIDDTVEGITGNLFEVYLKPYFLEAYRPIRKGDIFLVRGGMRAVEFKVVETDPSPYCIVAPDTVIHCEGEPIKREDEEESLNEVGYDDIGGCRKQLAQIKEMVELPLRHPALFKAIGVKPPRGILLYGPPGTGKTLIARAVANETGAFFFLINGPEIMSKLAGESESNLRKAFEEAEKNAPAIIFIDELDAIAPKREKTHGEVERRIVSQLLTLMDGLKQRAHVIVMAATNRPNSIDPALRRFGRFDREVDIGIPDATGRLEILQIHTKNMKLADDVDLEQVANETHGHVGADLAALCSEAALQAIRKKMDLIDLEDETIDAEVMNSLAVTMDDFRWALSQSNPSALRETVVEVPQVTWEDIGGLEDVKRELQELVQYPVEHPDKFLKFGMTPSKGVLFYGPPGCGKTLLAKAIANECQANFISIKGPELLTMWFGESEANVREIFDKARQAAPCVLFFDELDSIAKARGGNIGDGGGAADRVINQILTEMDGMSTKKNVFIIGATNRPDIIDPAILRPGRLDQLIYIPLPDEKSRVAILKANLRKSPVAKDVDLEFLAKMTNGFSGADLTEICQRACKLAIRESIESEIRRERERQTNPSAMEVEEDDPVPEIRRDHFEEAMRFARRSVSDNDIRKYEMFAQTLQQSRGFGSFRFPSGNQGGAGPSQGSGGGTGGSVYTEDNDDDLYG
# The depositor's hits bear a star; . = not tested or not shown.
SMILES,Wee1 degr inh,STAT1 act,Mdm2 ligase inh,NF-kB neuron act,APP 5'UTR act,p97 inhibitor
COC(=O)c1cc(Cl)c(NC(=O)c2ccc(F)cc2)cc1OC,0,101,-2,1.2,-5,-1
O=C(/C=C/c1ccc(Br)cc1)NC1CCCCCC1,-1,111,-22,1.7,-5,1
O=C(Nc1ccc2c3c(cccc13)CC2)c1ccc(Br)o1,2,131*,-10,2,16,0
CC(=O)n1c2c(c3ccccc31)OC(N)=C(C#N)C2c1ccc(C(C)C)cc1 (stereo not drawn),-1,129*,-5,0.61,48,1
c1ccc(COc2ccc(OCCCn3cncn3)cc2)cc1,-1,114,-11,5.3*,136*,-5
CSc1ccc(/C=N/n2c(C)cc(C)cc2=O)cc1,1,130*,-33,2.4,19,-4
Cc1nn(-c2nc3ccccc3s2)c(N)c1-c1ccccc1,2,143*,3,7.6*,122,4
CCc1nnc(NC(=O)CSc2nc3cc4c(cc3cc2CC)OCCO4)s1,-1,105,3,3.5*,-4,-6
COc1ccc(CN=Cc2c(O)[nH]c3ccccc23)cc1,0,117,-11,1.4,2,2
N/C(=N\OC(=O)C12CC3CC(CC(C3)C1)C2)c1ccccn1,2,142*,-4,1.9,14,2
Cc1ccccc1-n1c(C)cc(/C=C(\C#N)C(=O)NCC2CCCO2)c1C (stereo not drawn),4,149*,-15,1.1,123,-1
CC1CCN(C(=O)CSc2nc3ccccc3s2)CC1,7,132*,-2,2.8,94,-1
C=CCNC(=S)NN=C1CCCCCCC1,0,96,-8,1.1,-21,4
Cc1ccc(-c2cc(-c3ccccc3C)[nH]n2)c(O)c1,5,94,5,6.3*,120,-8
NC(=S)N/N=C/c1cccc(O)c1O,1,102,12,0.68,7,5
CCC(CC)C(=O)c1c[nH]c(C(=O)N2CCN(c3ccc(OC)cc3)CC2)c1,4,108,-3,1.2,-3,2
CCOC(=O)c1sc(NC(C)=O)cc1C,0,98,-10,1,10,2
CC(C)Nc1nnc(SCC(=O)NCc2ccc3c(c2)OCO3)s1,-2,100,-2,1.1,9,5
Cc1cc(C(=O)CSc2nc3ccccc3[nH]2)c(C)n1CC1CCCO1 (stereo not drawn),2,74,-27,0.43,189*,-3
CC(Cc1ccsc1)NC(=O)CCc1nnc(COc2ccccc2)o1 (stereo not drawn),5,98,0,1.7,23,3
C/C(=N\NC(=O)COc1ccccc1[N+](=O)[O-])c1cccs1,-2,144*,-21,1.9,41,3
CC1=NN(c2ccc(C)c(C)c2)C(=O)C1C(c1cccc(O)c1)C1C(=O)N(c2ccc(C)c(C)c2)N=C1C (stereo not drawn),-2,95,0,0.79,11,35*
COc1ccc(-n2c(O)c(/C=N/NS(=O)(=O)c3cccc([N+](=O)[O-])c3)c3ccccc3c2=O)cc1OC,-2,102,-5,1.4,5,0
CCOC(=O)c1ccc(COc2ccc(C(C)C)cc2)o1,4,111,21,2.1,134,1
Cc1nc2ccccc2c2nc3ccccc3n12,2,114,-3,0.78,10,4
SMILES,Wee1 degr inh,STAT1 act,Mdm2 ligase inh,NF-kB neuron act,APP 5'UTR act,p97 inhibitor
Nc1ccc2oc(-c3ccccc3Cl)cc(=O)c2c1O,2,122,.,6.5*,45,10
CCc1cccc(NC(=S)N2CCC(c3ccccc3)C2)c1 (stereo not drawn),3,126,.,1.3,25,1
O=C(Nc1ncccc1Cl)c1ccc2c(c1)OCCO2,-2,138*,-4,2.9,55,2
COc1c(C)cc(C(=O)C2CCCN(C(=O)c3ccc4cc[nH]c4c3)C2)cc1C (stereo not drawn),-2,96,-6,1.1,-9,-1
CCOc1ccc(N(C)S(=O)(=O)c2ccc(C)c(C(=O)OCC(=O)c3c[nH]c4ccccc34)c2)cc1,7,84,-1,0.7,25,2
CCOC(=O)C(=Cc1ccc(OCc2ccc([N+](=O)[O-])cc2)c(OC)c1)C(=O)OCC,-1,113,10,3.6*,10,-5
COC(=O)c1ccc(OCC(O)Cn2nnc3ccccc32)cc1 (stereo not drawn),2,112,-5,1.7,23,1
Nc1ccc2oc(-c3ccc4nc[nH]c4c3)nc2c1,-1,132*,-24,1.3,11,-3
COc1ccc(/C=C2/CCc3ccccc3C2=O)cc1OC,-2,98,-6,3.4*,101,-3
CCOC(=O)c1sc(NC(=O)Cc2ccc(F)cc2)nc1C,2,106,-15,0.95,-2,3
O=C(Nc1nnc(-c2ccco2)s1)C1CCCCC1,0,144*,-11,1.5,108,3
O=C(COc1ccc(Br)cc1Br)NC(=O)NC1CCCC1,2,142*,5,3.4*,44,0
COc1cc(/C=C2/CCc3ccccc3C2=O)cc(OC)c1OC,1,105,-1,3.8*,27,-2
Clc1ccc(-n2ncc3c(NCCN4CCOCC4)ncnc32)cc1,0,97,-32,0.87,99,-1
O=C(Nc1cccc2nsnc12)c1cccs1,2,126,-8,1.9,74,1
Cn1cc(Br)c(C(=O)n2cc(Br)cn2)n1,2,95,23,1.1,2,6
O=C(c1ccc(Cl)cc1)c1cnc(Nc2ccccc2Cl)s1,2,145*,-12,3.2,116,-3
O=C(Nc1ccc(F)cc1F)Nc1ccc(F)cc1F,8,99,-90,2,45,1
COC(=O)c1cn(NC(=O)c2cc([N+](=O)[O-])ccc2F)c(=O)c2ccccc12,0,139*,-7,0.85,-23,5
O=C(Cc1cccs1)N/N=C/c1ccccc1,-3,.,1,.,.,7
N#CCN1CCC2(O)CCCCC2C1c1ccc2c(c1)OCO2 (stereo not drawn),4,.,-14,.,.,5
COc1ccc(/C=N/NC(=S)Nc2ccccc2)cc1,0,133*,-97,2.2,36,-1

# Screens (PubChem)
